Experimental data as given in ChEMBL document CHEMBL1157799, “Creating an antibacterial with in vivo efficacy: synthesis and characterization of potent inhibitors of the bacterial cell division protein FtsZ with improved pharmaceutical properties” (J Med Chem, 2010).
Converted amounts (≈) assume the structure as drawn. The source made the active and inactive calls. No cut-off for these calls is given here.

Assays:
[1] = system: Staphylococcus aureus; assay: Antibacterial activity against Staphylococcus aureus ATCC 29213 by broth microdilution assay; format: functional
Summary of the method: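 Broth microdilution MIC per CLSI recommendations; reproducibility within one 2-fold dilution of the end point.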

[2] = molecular target: T1, Cell division protein FtsZ (Staphylococcus aureus) (UniProt P0A031); assay: Inhibition of Staphylococcus aureus ATCC 29213 FtsZ assessed as lowest drug level required for ballooning of cells by light microscopy
T1 sequence (whole entry): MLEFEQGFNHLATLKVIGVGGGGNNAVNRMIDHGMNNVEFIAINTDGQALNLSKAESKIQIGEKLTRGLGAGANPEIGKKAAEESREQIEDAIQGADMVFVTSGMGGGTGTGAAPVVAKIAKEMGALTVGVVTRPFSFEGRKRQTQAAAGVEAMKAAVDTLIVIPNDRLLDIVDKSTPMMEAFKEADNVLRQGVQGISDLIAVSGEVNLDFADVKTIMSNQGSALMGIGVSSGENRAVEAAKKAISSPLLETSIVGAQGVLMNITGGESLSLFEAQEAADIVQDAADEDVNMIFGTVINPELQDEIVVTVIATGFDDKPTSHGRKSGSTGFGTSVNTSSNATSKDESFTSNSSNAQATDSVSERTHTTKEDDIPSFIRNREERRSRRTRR
Summary of the method: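 Cocci examined by light microscopy for morphology. Value is the lowest concentration at which ballooning appears; WT is recorded when morphology is unchanged.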

[3] = system: Staphylococcus aureus; assay: Antibacterial activity against Staphylococcus aureus ATCC 29213 by broth microdilution assay in presence of 2% bovine serum albumin; format: functional
Summary of the method: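 Broth microdilution MIC per CLSI recommendations, with 2% w/v bovine serum albumin added to the assay medium to track the effect of protein on antibacterial activity.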

[4] = molecular target: Cytochrome P450 2C19 (Homo sapiens, UniProt P33261); assay: Inhibition of human recombinant CYP2C19 by fluorescence assay; format: ADME
Summary of the method: (§1)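 Human recombinant CYP isozymes tested by metabolism of fluorogenic substrates, read by fluorescence. IC50 in µg/mL.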

[5] = system: Plasma; assay: Plasma protein binding in mouse at 10 uM by equilibrium dialysis; format: ADME, cell-free
Summary of the method: (§2)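 Binding to plasma measured by equilibrium dialysis of a 10 µM compound solution. Reported as fraction unbound or percent bound.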

[6] = molecular target: T2, Cytochrome P450 1A2 (Homo sapiens, UniProt P05177); assay: Inhibition of human recombinant CYP1A2 by fluorescence assay; format: ADME; summary of the method: as §1
T2 sequence (P05177 whole entry): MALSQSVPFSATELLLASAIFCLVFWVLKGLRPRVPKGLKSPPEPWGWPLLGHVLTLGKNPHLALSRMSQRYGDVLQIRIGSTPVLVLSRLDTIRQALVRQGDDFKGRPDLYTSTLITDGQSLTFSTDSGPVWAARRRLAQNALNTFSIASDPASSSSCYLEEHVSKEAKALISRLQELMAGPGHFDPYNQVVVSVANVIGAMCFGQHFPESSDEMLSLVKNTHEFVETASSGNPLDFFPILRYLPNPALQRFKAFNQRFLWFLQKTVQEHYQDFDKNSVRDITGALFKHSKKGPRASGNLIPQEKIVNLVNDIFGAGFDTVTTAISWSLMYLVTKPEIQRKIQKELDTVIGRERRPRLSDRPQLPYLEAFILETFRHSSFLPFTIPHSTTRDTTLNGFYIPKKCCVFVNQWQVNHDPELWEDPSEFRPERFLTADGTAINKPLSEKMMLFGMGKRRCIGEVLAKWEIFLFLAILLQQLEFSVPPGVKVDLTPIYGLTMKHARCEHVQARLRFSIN

[7] = system: Plasma; assay: Fraction unbound in mouse plasma at 10 uM by equilibrium dialysis; format: ADME, cell-free; summary of the method: as §2
[8] = molecular target: Cytochrome P450 2D6 (Homo sapiens, UniProt P10635); assay: Inhibition of human recombinant CYP2D6 by fluorescence assay; format: ADME; summary of the method: as §1
[9] = Chemical stability in phosphate buffered saline assessed as compound remaining at 10 uM after 24 hrs by LC/MS/MS analysis; format: physicochemical; conditions: buffer
Summary of the method: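 10 µM solution in phosphate buffered saline held 24 h at 37 °C. Parent remaining quantified by LC/MS.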

[10] = system: Staphylococcus aureus; assay: Antimicrobial activity against Staphylococcus aureus Smith infected in sc dosed mouse administered as single dose 1 hr after bacterial inoculation; format: functional
Summary of the method: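 Mice inoculated IP with an LD90-100 of S. aureus Smith (5×10^5 CFU/mouse) in 0.5 mL brain heart infusion broth with 5% mucin. Single SC dose of test substance or vehicle 1 h after inoculation, at 3, 10 or 30 mg/kg. Mortality monitored for 7 days. ED50 by nonlinear regression.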

[11] = Clearance in mouse microsome at 10 uM by LC/MS/MS analysis; format: ADME, Liver; conditions: microsomes
Summary of the method: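 Microsomal stability: compound at 10 µM incubated with microsomes. Parent remaining followed over a time course by LC/MS to give clearance per mg protein.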

[12] = molecular target: Cytochrome P450 3A4 (Homo sapiens, UniProt P08684); assay: Inhibition of human recombinant CYP3A4 by fluorescence assay; format: ADME; summary of the method: as §1
[13] = system: Plasma; assay: Metabolic stability in mouse plasma assessed as compound remaining at 10 uM after 24 hrs by LC/MS/MS analysis; format: ADME, cell-free
Summary of the method: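 10 µM compound in mouse plasma incubated 24 h at 37 °C. Percent remaining measured by LC/MS.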

[14] = system: Staphylococcus aureus; assay: Antimicrobial activity against Staphylococcus aureus Smith infected in mouse assessed as suppression of bacteria-induced mortality at 3 to 30 mg/kg, sc administered as single dose 1 hr after bacterial inoculation measured on day 2; format: functional, organism-based
Summary of the method: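 Mice inoculated IP with an LD90-100 of S. aureus Smith in 0.5 mL brain heart infusion broth with 5% mucin (4×10⁵ CFU/mouse for the IP study, 5×10⁵ CFU/mouse for the SC study). Vehicle or test agent given SC or IP 1 h post-infection at 3, 10 or 30 mg/kg. Mortality followed 7 days. ED50 by nonlinear regression.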

[15] = system: Staphylococcus aureus; assay: Antimicrobial activity against Staphylococcus aureus Smith infected in ip dosed mouse administered as single dose 1 hr after bacterial inoculation; format: functional
Summary of the method: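 Mice inoculated IP with an LD90-100 of S. aureus Smith (4×10^5 CFU/mouse) in 0.5 mL brain heart infusion broth with 5% mucin. Single IP dose of test substance or vehicle 1 h after inoculation, at 3, 10 or 30 mg/kg. Mortality monitored for 7 days. ED50 by nonlinear regression.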

[16] = system: Plasma; assay: Fraction unbound in human plasma at 10 uM by equilibrium dialysis; format: ADME, cell-free; summary of the method: as §2
[17] = molecular target: Cytochrome P450 2C9 (Homo sapiens, UniProt P11712); assay: Inhibition of human recombinant CYP2C9 by fluorescence assay; format: ADME; summary of the method: as §1
[18] = Clearance in mouse hepatocytes at 10 uM assessed per 10^6 cells by LC/MS/MS analysis; format: ADME, cell-based, Liver, Hepatocyte
Summary of the method: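 Hepatocyte stability: compound at 10 µM incubated with hepatocytes. Parent loss over a time course measured by LC/MS/MS, and clearance expressed per 10⁶ cells.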

[19] = molecular target: T1, Cell division protein FtsZ (Staphylococcus aureus); assay: Inhibition of Staphylococcus aureus ATCC 29213 FtsZ assessed as appearance of enlarged cells at 2048 to 4096 ug/mL by light microscopy

Chain of Cytochrome P450 2D6 (P10635 whole entry): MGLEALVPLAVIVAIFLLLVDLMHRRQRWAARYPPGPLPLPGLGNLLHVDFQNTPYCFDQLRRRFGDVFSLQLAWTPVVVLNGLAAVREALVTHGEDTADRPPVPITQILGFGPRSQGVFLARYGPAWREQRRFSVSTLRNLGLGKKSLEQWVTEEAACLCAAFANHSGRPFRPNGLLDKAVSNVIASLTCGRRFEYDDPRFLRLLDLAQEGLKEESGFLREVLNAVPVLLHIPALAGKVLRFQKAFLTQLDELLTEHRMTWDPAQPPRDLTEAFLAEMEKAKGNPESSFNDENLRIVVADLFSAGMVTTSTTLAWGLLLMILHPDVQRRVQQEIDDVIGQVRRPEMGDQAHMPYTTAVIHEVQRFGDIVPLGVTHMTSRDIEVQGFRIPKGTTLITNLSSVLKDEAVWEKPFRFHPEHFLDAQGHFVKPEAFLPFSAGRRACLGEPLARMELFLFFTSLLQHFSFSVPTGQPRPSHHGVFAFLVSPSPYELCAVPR
Chain of Cytochrome P450 2C9 (P11712 whole entry): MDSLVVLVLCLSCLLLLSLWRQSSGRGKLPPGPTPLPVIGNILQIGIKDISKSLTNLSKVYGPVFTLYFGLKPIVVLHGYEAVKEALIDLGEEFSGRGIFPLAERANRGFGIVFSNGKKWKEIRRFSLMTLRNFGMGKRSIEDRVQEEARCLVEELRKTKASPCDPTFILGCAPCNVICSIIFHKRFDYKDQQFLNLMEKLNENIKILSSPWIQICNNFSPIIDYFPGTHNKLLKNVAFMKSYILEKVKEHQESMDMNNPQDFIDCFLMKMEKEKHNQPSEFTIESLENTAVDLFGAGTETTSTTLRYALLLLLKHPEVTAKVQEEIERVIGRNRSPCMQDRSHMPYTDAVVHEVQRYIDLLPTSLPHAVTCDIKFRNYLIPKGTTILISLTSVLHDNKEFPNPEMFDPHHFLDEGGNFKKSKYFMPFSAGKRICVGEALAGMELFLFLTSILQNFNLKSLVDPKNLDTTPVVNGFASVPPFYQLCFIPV
Chain of Cytochrome P450 3A4 (P08684 whole entry): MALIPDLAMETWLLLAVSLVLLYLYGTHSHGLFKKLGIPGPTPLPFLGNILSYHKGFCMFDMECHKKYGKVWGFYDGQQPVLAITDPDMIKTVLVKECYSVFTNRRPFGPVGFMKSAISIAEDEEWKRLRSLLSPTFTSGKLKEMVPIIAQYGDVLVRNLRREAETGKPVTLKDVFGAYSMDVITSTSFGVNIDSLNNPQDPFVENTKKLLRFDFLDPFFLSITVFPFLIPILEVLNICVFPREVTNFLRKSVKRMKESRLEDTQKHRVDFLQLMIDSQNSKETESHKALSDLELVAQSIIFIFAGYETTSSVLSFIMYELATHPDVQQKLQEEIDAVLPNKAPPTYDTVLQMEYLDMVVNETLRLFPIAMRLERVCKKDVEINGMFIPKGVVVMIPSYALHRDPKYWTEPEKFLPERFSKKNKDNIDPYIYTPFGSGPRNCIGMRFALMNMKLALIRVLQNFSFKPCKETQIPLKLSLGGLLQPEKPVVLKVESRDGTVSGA
Chain of Cytochrome P450 2C19 (P33261 whole entry): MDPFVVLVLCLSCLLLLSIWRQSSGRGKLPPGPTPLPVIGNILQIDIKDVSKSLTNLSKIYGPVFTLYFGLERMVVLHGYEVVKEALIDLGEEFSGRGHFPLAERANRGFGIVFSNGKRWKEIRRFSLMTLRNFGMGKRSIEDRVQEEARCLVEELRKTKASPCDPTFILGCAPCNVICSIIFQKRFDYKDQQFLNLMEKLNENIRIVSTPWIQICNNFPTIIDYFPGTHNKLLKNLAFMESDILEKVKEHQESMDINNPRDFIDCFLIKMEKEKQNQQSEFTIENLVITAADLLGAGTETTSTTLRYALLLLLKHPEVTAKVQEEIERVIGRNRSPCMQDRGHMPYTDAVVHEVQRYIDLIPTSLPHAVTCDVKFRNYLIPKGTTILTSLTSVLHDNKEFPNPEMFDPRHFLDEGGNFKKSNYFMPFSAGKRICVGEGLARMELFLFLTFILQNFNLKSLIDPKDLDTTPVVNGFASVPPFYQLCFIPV

| Structure (SMILES) | MIC [1] [µg/mL] | Activity [2] [µg/mL] | MIC [3] [µg/mL] | further results |
| --- | --- | --- | --- | --- |
| NC(=O)c1c(F)ccc(OCc2nc3cc(C(=O)O)ccc3s2)c1F | > 64 | – | – | – |
| COC(=O)c1ccc2sc(COc3ccc(F)c(C(N)=O)c3F)nc2c1 | 1 (≈ 2.64 µM) | 2 | – | – |
| Cc1ccc2nc(COc3ccc(F)c(C(N)=O)c3F)sc2c1 | 8 (≈ 23.9 µM) | – | – | – |
| COc1cc2nc(COc3ccc(F)c(C(N)=O)c3F)sc2nc1Cl | 16 (≈ 41.5 µM) | – | > 64 | – |
| NC(=O)c1c(F)ccc(OCc2nc3c(-c4ccccc4)cccc3s2)c1F | > 256 | – | – | – |
| CCCCCCOc1ccc(F)c(C(N)=O)c1F | – | – | 32 | MIC [2]: 8 µg/mL (≈ 31.1 µM) |
| NC(=O)c1c(F)ccc(OCc2nc3cccc(-c4ccccc4)c3s2)c1F | > 256 | – | – | – |
| NC(=O)c1c(F)ccc(OCc2nc3cc(Cl)ccc3s2)c1F | – | 0.25 | – | IC50 [4]: > 33.8 µM; PPB [5]: 96.4%; IC50 [6]: > 33.8 µM; Fu [7]: 3%; IC50 [8]: > 33.8 µM; Stability [9]: 99%; ED50 [10]: > 30 mg/kg; CL [11]: 14 µL/min/mg; IC50 [12]: > 33.8 µM; Stability [13]: 99%; Activity [14]: inactive; ED50 [15]: 41 mg/kg; Fu [16]: 1%; IC50 [17]: > 33.8 µM; CL [18]: 31.2 uL/min/10^6cells |
| NC(=O)c1c(F)ccc(OCc2nc3cc(C(F)(F)F)ccc3s2)c1F | 0.25 (≈ 0.644 µM) | 0.5 | – | – |
| NC(=O)c1c(F)ccc(OCc2nc3cc(Cl)ncc3s2)c1F | 8 (≈ 22.5 µM) | – | 32 | – |
| NC(=O)c1c(F)ccc(OCc2ccc3ccccc3n2)c1F | – | – | 32 | MIC [2]: 16 µg/mL (≈ 50.9 µM) |
| CN(C)c1ccc2sc(COc3ccc(F)c(C(N)=O)c3F)nc2c1 | > 64 | – | – | – |
| NC(=O)c1c(F)ccc(OCc2nc3ccccc3s2)c1F | 2 (≈ 6.24 µM) | – | 8 | MIC [2]: 4 µg/mL (≈ 12.5 µM) |
| COc1cccc(C(N)=O)c1 | 2050 (≈ 13500 µM) | – | 4100 | inhibition [19]: Active |
| Cc1ccc2sc(COc3ccc(F)c(C(N)=O)c3F)nc2c1 | 4 (≈ 12 µM) | 8 | – | – |
| CCOc1cnc2sc(COc3ccc(F)c(C(N)=O)c3F)nc2c1 | 0.125 (≈ 0.342 µM) | – | 0.25 | PPB [5]: 89.9% |
| CCOc1ccc2sc(COc3ccc(F)c(C(N)=O)c3F)nc2c1 | – | 0.125 | – | PPB [5]: 96.4% |
| NC(=O)c1c(F)ccc(OCc2nc3ccc(-c4ccccc4)cc3s2)c1F | > 256 | – | – | – |
| NC(=O)c1c(F)ccc(OCc2nc3ccccc3o2)c1F | 128 (≈ 421 µM) | – | – | MIC [2]: 256 µg/mL (≈ 841 µM) |
| NC(=O)c1c(F)ccc(Oc2nc3ccccc3s2)c1F | > 256 | – | > 256 | – |
| NC(=O)c1c(F)ccc(OCc2nc3cccc(Cl)c3s2)c1F | 4 (≈ 11.3 µM) | 8 | – | – |

| Structure (SMILES) | MIC [1] [µg/mL] | Activity [2] [µg/mL] | MIC [3] [µg/mL] | further results |
| --- | --- | --- | --- | --- |
| NC(=O)c1c(F)ccc(OCc2nc3cc(-c4ncc[nH]4)ccc3s2)c1F | > 64 | – | – | – |
| Cc1cccc2sc(COc3ccc(F)c(C(N)=O)c3F)nc12 | 16 (≈ 47.9 µM) | 2050 | – | – |
| NC(=O)c1c(F)ccc(OCc2nc3c(Cl)cccc3s2)c1F | 16 (≈ 45.1 µM) | 8 | – | – |
| COc1cccc2sc(COc3ccc(F)c(C(N)=O)c3F)nc12 | 16 (≈ 45.7 µM) | 64 | – | – |
| NC(=O)c1c(F)ccc(OCc2nc3cc(-c4ncno4)ccc3s2)c1F | 0.5 (≈ 1.29 µM) | 0.5 | – | – |
| COc1ccc2sc(COc3ccc(F)c(C(N)=O)c3F)nc2c1 | – | 2 | – | – |
| Cc1cnc(COc2ccc(F)c(C(N)=O)c2F)s1 | 256 (≈ 900 µM) | – | 256 | – |
| NC(=O)c1c(F)ccc(OCc2nc3cc(Br)ccc3s2)c1F | 0.125 (≈ 0.313 µM) | 0.25 | – | – |
| NC(=O)c1c(F)ccc(OCc2nc3ccc(Cl)cc3s2)c1F | 4 (≈ 11.3 µM) | 8 | – | – |
| Cc1cccc(COc2ccc(F)c(C(N)=O)c2F)n1 | – | – | 64 | MIC [2]: 32 µg/mL (≈ 115 µM) |
| Cc1csc(COc2ccc(F)c(C(N)=O)c2F)n1 | – | – | – | MIC [2]: 16 µg/mL (≈ 56.3 µM) |
| NC(=O)c1c(F)ccc(OCc2nc3cc(O)ccc3s2)c1F | 32 (≈ 95.1 µM) | 64 | – | – |
| CCCc1ccc2sc(COc3ccc(F)c(C(N)=O)c3F)nc2c1 | – | 0.125 | – | – |
| NC(=O)c1c(F)ccc(OCc2nc3cc(-c4ccccc4)cnc3s2)c1F | 0.5 (≈ 1.26 µM) | – | 4 | PPB [5]: 98.5% |
| Cc1csc(COc2ccc(F)c(C(N)=O)c2F)c1 | – | – | 128 | MIC [2]: 32 µg/mL (≈ 113 µM) |
| NC(=O)c1c(F)ccc(OCc2nc3cc(-c4ccccc4)ccc3s2)c1F | 0.25 (≈ 0.631 µM) | 0.5 | – | PPB [5]: 99.2% |
| NC(=O)c1ccc2sc(COc3ccc(F)c(C(N)=O)c3F)nc2c1 | > 64 | – | – | – |
| NC(=O)c1c(F)ccc(OCCn2cccn2)c1F | 256 (≈ 958 µM) | – | 256 | – |
| COc1ccc2nc(COc3ccc(F)c(C(N)=O)c3F)sc2c1 | > 256 | – | – | – |
| NC(=O)c1c(F)ccc(OCc2nc3cc(N)ccc3s2)c1F | > 64 | – | – | – |
